MPTP block: blocks calcium-induced mitochondrial swelling | AID 602449 | inhibition, % at 10 µM | actives 1.4% (n = 360,000) | isolated mouse mitochondria, Ca2+ swelling absorbance, 30 min;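 active = inhibition of 50% or more, scaled per plate between neutral and stimulator controls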;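 note: 0% = DMSO wells given calcium and 100% = 1 mM EGTA wells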
OX1R antag-1: antagonists of human orexin 1 receptor (OX1R); actives 1.8% (n = 330,000); OX1R-expressing cells, FRET antagonist read-out; inhibition, % at 6.6 µM; AID 485270; in the data active = inhibition mostly above about 38%, no sharp cut-off; inactive = mostly below about 40%;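 note: 0% = agonist challenge alone and 100% = reference antagonist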
Target sequence (O43613 whole entry, looked up): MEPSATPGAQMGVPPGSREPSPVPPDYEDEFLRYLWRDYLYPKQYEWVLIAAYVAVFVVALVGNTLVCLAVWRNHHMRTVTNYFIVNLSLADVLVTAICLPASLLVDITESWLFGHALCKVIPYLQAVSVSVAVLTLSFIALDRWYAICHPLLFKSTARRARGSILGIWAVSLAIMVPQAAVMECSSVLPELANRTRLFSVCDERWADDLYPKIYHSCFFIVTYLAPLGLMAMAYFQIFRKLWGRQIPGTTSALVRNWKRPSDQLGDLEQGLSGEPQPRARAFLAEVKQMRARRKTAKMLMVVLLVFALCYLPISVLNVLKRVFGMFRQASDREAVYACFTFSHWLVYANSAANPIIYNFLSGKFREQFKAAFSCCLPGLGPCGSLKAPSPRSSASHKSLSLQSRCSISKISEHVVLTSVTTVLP
OX1R antag-2: human HCRTR1 antagonism; O43613; CHO/OX1R cells, Fluo-8 calcium fluorescence, orexin A; inhibition, % at 5 µM; actives 0.43% (n = 330,000); AID 434989;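 active = inhibition above its plate's threshold, mean inhibition of all tested compounds on the plate plus 3 SD, cut at about 37% in these data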;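 note: 0% = orexin A challenge wells and 100% = SB-334867-A antagonist wells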
CHO parental Ca: signal in parental CHO cells, OX1R antagonist counter-screen | parental CHO-K1, ATP-induced calcium, Fluo-8 fluorescence | inhibition, % at 5.6 µM | actives 0.63% (n = 330,000);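 active = inhibition above that plate's mean sample inhibition plus 3 SD, cut at about 26% in these data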;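 note: 0% = ATP-challenged DMSO wells and 100% = DMSO wells without ATP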
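Measured by: calcium-sensitive Fluo-8 fluorescence / Test system: CHO parental line / Controls: ATP-challenged DMSO wells low, unchallenged DMSO wells high / Measure: % inhibition / Compound: single nominal dose of 5.6 µM per compound / Replicates: single well per compound, no replicates / Reagent: ATP as calcium-mobilizing challenge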
GPR7 antagonist: human neuropeptides B/W receptor 1 antagonism | AID 1861 | inhibition, % at 4.4 µM | GPR7-expressing cells, fluorescence antagonist assay | P48145 | actives 1.1% (n = 290,000); in the data active = inhibition above about 16%, passing the limit was not always enough;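 note: cells stimulated with the agonist NPW; 0% = agonist with vehicle and 100% = vehicle without agonist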
OX1R HTRF confirm: OX1R (human) antagonism, HTRF confirmed; shares compounds with OX1R antag-1; OX1R-expressing cells, HTRF antagonist assay; inhibition, % at 6.6 µM; actives 49% (n = 1,800); AID 492964; in the data active = inhibition above about 55%;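 note: CHO cells expressing OX1R stimulated with orexin A at about EC80; 0% = agonist challenge alone and 100% = reference antagonist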
CHO-K1 HTRF: signal in parental CHO-K1 cells, OX1R antagonist counter-screen; shares compounds with OX1R antag-1; HTRF counterscreen; inhibition, % at 6.6 µM; actives 48% (n = 1,800); AID 493232; in the data active = inhibition above about 17%;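 note: 0% = agonist challenge with vehicle and 100% = vehicle alone without agonist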
Starred values were filed as active, the others as inactive; x = no result shown; + = active, no number; ! = repeats disagree. The list is not random: actives were taken first. Their share in the collection is about 3.8%.

SMILES	MPTP block	OX1R antag-1	OX1R antag-2	CHO parental Ca	GPR7 antagonist	OX1R HTRF confirm	CHO-K1 HTRF
O=C(Nc1ccc2nsnc2c1)N1CCCCCC1	1.9	87.2*	-2.8	-7.8	8.8	35.2	27.4*
Cc1ccc2c(ccn3cc4c(c(=O)n(C)c(=O)n4C)c23)c1	2.9	86.0*	-2.0	-16.6	-12.3	87.8*	6.5
Cc1c(NS(=O)(=O)c2cccc(C(=O)NCc3ccc(Cl)cc3)c2)c(=O)n(-c2ccccc2)n1C	0.2	84.4*	24.1	-24.1	14.3	83.6*	-0.2
CC1CCN(C(=O)CN(C)S(=O)(=O)c2cccc3nsnc23)CC1	1.0	82.7*	-24.5	-11.8	0.1	29.9	35.9*
Cn1nc(-c2ccccn2)nc2c(=O)n(C)c(=O)nc1-2	0.7	+	-0.8	-13.4	-29.3	91.1*	97.5*
NS(=O)(=O)c1ccc(N/N=C/c2ccccc2C(=O)O)c([N+](=O)[O-])c1	0.1	161.3*	-6.9	3.1	-6.8	39.7	73.8*
O=C(Nc1ccccc1)Nc1ccc(F)cc1F	17.3	13.4	-17.8	-9.1	0.2	x	x
C/C(=N\NC(=O)c1cc([N+](=O)[O-])cc([N+](=O)[O-])c1)c1ccco1	0.1	80.6*	-19.4	-8.4	-1.7	56.3*	89.3*
O=C(Nc1ccc(N2CCOCC2)cc1)c1ccc([N+](=O)[O-])o1	-1.4	94.8*	-4.3	4.9	-13.4	41.5	15.1
CCOc1ccccc1NC(=S)NNS(=O)(=O)c1c(C)cc(C)cc1C	4.7	97.1*	-12.7	-2.6	-2.9	26.3	3.8
CN(C)c1ncnc(N(C)C)c1[N+](=O)[O-]	5.2	13.8	3.2	-7.4	-7.7	x	x
COC(=O)C1=C(C)N(C)C(=O)NC1c1cc2c(cc1[N+](=O)[O-])OCO2 (configuration not stated)	0.6	91.1*	-5.4	-11.7	2.2	33.2	25.0*
COC(=O)c1ccccc1NC(=O)COc1ccc2c(c1)OCO2	0.5	80.1*	-53.6	-7.2	8.9	63.1*	13.8
COc1ccc(/C=C2\SC(=O)N(CC(=O)Nc3cccnc3)C2=O)cc1OC	1.1	16.6	-10.7	-7.4	-0.6	x	x
Cc1cccnc1NC(=O)c1ccc([N+](=O)[O-])o1	1.7	116.2*	0.3	2.3	-5.0	35.8	57.5*
CC(C)(C)OC(=O)CC[C@@H](C(=O)NCCCCCCCCCCC(=O)N1CCN(C(=O)OC(C)(C)C)CC1)n1cc(CCCCCNC(=O)OC(C)(C)C)nn1	1.0	26.4	-30.6	-20.7	x	x	x
NC(=S)N=Nc1c(O)[nH]c2ccccc12	-0.9	26.3	-8.9	-3.9	-6.8	x	x
C(COC1CC2CC1C1C2CC2OC21)OC1CC2CC1C1C2CC2OC21 (configuration not stated)	0.9	x	x	x	x	x	x
S=C(NCc1ccncc1)Nc1ccc(Cl)cc1Cl	11.6	16.7	-21.4	8.2	-8.6	x	x
CC(C)c1c(C(=O)N/N=C/c2cccc(OCc3ccc(F)cc3)c2)nnn1-c1nonc1N	6.4	-2.6	-8.6	-10.2	1.1	x	x
Cc1[nH]n(C(N)=S)c(=O)c1N=Nc1cccc([N+](=O)[O-])c1C	5.2	26.9	8.0	0.3	-9.8	x	x
COc1ccccc1C(=O)N/C(=C/c1ccc(Br)cc1)C(=O)N1CCOCC1	-1.2	x	x	x	x	x	x
O=C(Nc1ccc2nc(-c3cccs3)[nH]c2c1)c1cccs1	-0.3	93.0*	10.0	-4.3	-7.7	24.5	-0.1
CCn1c(/C=C2/C(=O)N(C)c3ccccc32)nc2ccccc2c1=O	0.6	85.9*	-14.9	-20.8	-4.0	28.3	7.8
CCn1c(/C=C/c2c(C)[nH]c3ccccc23)nc2ccccc2c1=O	5.1	10.8	-30.3	-23.1	-0.1	x	x
SMILES	MPTP block	OX1R antag-1	OX1R antag-2	CHO parental Ca	GPR7 antagonist	OX1R HTRF confirm	CHO-K1 HTRF
Cc1c(C(=O)N2CCC(C)CC2)sc2ncn(CC(=O)N3CCC(C)CC3)c(=O)c12	0.6	10.7	-18.1	-28.4	-12.5	x	x
CCCCNC(=S)Nc1cccc(C(C)=O)c1	1.4	8.9	-18.5	-5.5	-8.3	x	x
O=c1c2ccccc2nc2c3ccccc3c(NCc3ccccn3)nn12	1.9	90.3*	4.0	-18.0	-6.0	87.7*	6.9
COc1ccc(CNc2ncnc3c2[nH]c2cc(OC)c(OC)cc23)cc1	14.3	4.2	-2.8	13.9	12.2	x	x
NC(=O)c1c(NC(=O)Cn2cc([N+](=O)[O-])cn2)sc2c1CCCC2	2.7	100.7*	-17.6	-1.9	-2.7	17.9	6.8
COc1ccc(S(=O)(=O)N2CCC[C@H]2C(=O)NC2=NCCS2)cc1	-0.1	34.0	-4.9	-6.6	-2.6	x	x
O=C(Nc1ccc2nc(-c3ccccc3)oc2c1)c1ccco1	4.1	94.5*	12.3	-2.2	-11.4	84.5*	11.9
Cc1cc(=O)oc2c(CN3CCCC3)c(O)ccc12	0.1	0.5	-11.5	-7.2	-9.0	x	x
CCC(=O)N1CCC2(CC1)Oc1ccc(F)cc1C(=O)C21CC(c2cccnc2)=NO1 (configuration not stated)	0.4	77.7*	-26.2	-17.2	x	6.4	-27.4
Cc1cc(C)n(CC(O)Cn2c3ccc(Cl)cc3c3cc(Cl)ccc32)c(=O)n1 (configuration not stated)	-0.2	14.3	-6.6	-21.9	8.0	x	x
COc1ccc(/C=N/NC(=O)Nc2cccc3nsnc23)cc1OC	-5.6	82.1*	19.2	-12.9	10.4	67.2*	-5.5
CCOC(=O)Cc1csc(NC(=O)CSc2ncnc3c2cnn3-c2ccc(OC)cc2)n1	-2.3	80.0*	28.8	12.6	-2.5	26.6	4.0
CC1=C(C#N)C(c2cccnc2)C2=C(N1)c1ccccc1C2=O (configuration not stated)	-0.6	96.4*	-7.1	4.3	-0.6	0.2	-26.0
O=C1C(=O)N(C/C=C/c2ccccc2)c2ccccc21	0.7	1.0	-11.0	-15.5	26.8	x	x
CCOC(=O)c1cc2c(=O)n3ccccc3nc2n(CCCOC)c1=NC(=O)c1ccncc1	0.2	84.8*	-9.3	-19.1	3.8	33.9	32.7*
CNC(=O)Nc1cccc2cccnc12	-1.3	10.5	-2.9	-10.9	-10.6	x	x
CN(C)CCCNc1ccc(S(N)(=O)=O)cc1[N+](=O)[O-]	0.3	121.5*	1.7	-4.0	-7.2	39.3	55.5*
Nc1nc2ccccc2cc1C(=O)NCc1cccs1	2.2	x	x	x	x	x	x
O=[N+]([O-])c1ccc(NCCCN2CCOCC2)c([N+](=O)[O-])c1	-1.1	170.7*	-12.7	8.8	-11.4	46.0	72.3*
CCOn1c(=O)c(-c2ccc(OC)cc2)[n+]([O-])c2ccccc21	3.4	120.6*	-15.2	-19.0	10.7	35.1	38.1*
CC(C)C[C@H](NC(=O)[C@H](Cc1ccccc1)n1c(=O)[nH]c2ccccc2c1=O)C(=O)N1CCC[C@H]1C(=O)O	-2.6	13.2	-11.2	-9.7	-15.0	x	x
O=C(O)c1ccc(S(=O)(=O)N(CCc2ccccc2)Cc2ccc(Cl)cc2)cc1	1.3	24.2	-10.6	-5.0	5.8	x	x
CCn1c2ccccc2c2cc(NC(=O)c3ccc(C)c([N+](=O)[O-])c3)ccc21	5.6	77.5*	3.8	-14.9	2.5	87.7*	12.6
O=C(O)Cc1c(C(=O)O)[nH]c2ccc(C(=O)O)cc12	0.4	16.5	-6.1	4.3	-10.8	x	x

Bioassay records: PubChem BioAssay, several laboratories
